Measurements published in ChEMBL document CHEMBL2311413, “N-cinnamoylated chloroquine analogues as dual-stage antimalarial leads” (J Med Chem, 2013).
Activity calls are given as the source filed them. No cut-off for these calls is given here.

Legend:
Plasmodium berghei [1] = test: Antiplasmodial activity against Plasmodium berghei liver stage form transfected in human Huh-7 cells assessed as cell viability after 48 hrs by luciferase reporter gene assay; type: functional, organism-based; conditions: Huh-7, 48 h
Plasmodium berghei [2] = test: Antimalarial activity against Plasmodium berghei infected in Swiss Webster mouse assessed as increase in survival time at 30 mg/kg, ip bid administered for 4 days by Giemsa staining method relative to untreated control; type: functional
How it was run: (§1)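 Female Swiss Webster mice (n = 5) infected ip with 10^6 P. berghei-infected erythrocytes. Dosing began 2 h later by ip injection twice daily for 4 days; chloroquine control at 3, 10, 30 mg/kg ip twice daily. Mice checked daily for toxicity and parasitemia (Giemsa-stained blood smears). Survival after treatment start compared with untreated controls.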

Plasmodium berghei [3] = test: Antimalarial activity against Plasmodium berghei infected in Swiss Webster mouse assessed as increase in survival time at 10 mg/kg, ip bid administered for 4 days by Giemsa staining method relative to untreated control; type: functional; how it was run: as §1
Plasmodium falciparum [4] = test: Antiplasmodial activity against CQ-resistant Plasmodium falciparum W2 blood stage form after 48 hrs by FACSort cytometry; type: functional, organism-based; conditions: W2, 48 h
Plasmodium falciparum [5] = test: Antiplasmodial activity against CQ-resistant Plasmodium falciparum 3D7 blood stage form after 48 hrs by FACSort cytometry; type: functional, organism-based; conditions: 3D7, 48 h
Huh-7 = test: Cytotoxicity against human HuH7 cells assessed as cell viability by AlamarBlue assay; type: cell-based
How it was run: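 Huh-7 human hepatoma cells grown in RPMI 1640 with 10% FCS, nonessential amino acids, glutamine and 10 mM HEPES pH 7, 37 °C, 5% CO2; 1.2 × 10^4 cells/well seeded the day before. Compound added ~1 h before P. berghei sporozoite infection and renewed at 24 h. Viability read by AlamarBlue per manufacturer's protocol at 48 h post-infection.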

[6] = Inhibition of beta-hematin formation at 0.1 to 1 mM after 48 hrs relative to control; type: functional
How it was run: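 Compounds in DMSO, 0.1−1 mM, added in triplicate to hemin chloride in DMSO (5.2 mg/mL). Formation started with 0.2 M acetate buffer pH 4.4, then 37 °C for 48 h. After centrifugation, pellet washed four times with DMSO and dissolved in 0.2 M NaOH, diluted 1:6 in 0.1 M NaOH, absorbance at 405 nm. Water and DMSO as negative controls.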

Mus musculus [7] = test: Toxicity in Plasmodium berghei infected Swiss Webster mouse at 10 to 100 mg/kg, ip bid administered for 4 days by Giemsa staining method; type: organism-based; design: dose 10-100 mg/kg, route intraperitoneal; conditions: in vivo, 96 h
How it was run: (§2)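 Female Swiss Webster mice (n = 5) infected ip with 10^6 P. berghei-infected erythrocytes. Treatment began 2 h later: ip 10, 30 or 100 mg/kg twice daily for 4 days. Chloroquine control at 3, 10 and 30 mg/kg ip twice daily. Daily checks for toxicity and for parasitemia on Giemsa-stained blood smears; survival followed over time.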

Plasmodium berghei [8] = test: Antimalarial activity against Plasmodium berghei infected in Swiss Webster mouse assessed as increase in survival time at 100 mg/kg, ip bid administered for 4 days by Giemsa staining method relative to untreated control; type: functional; conditions: route intraperitoneal; how it was run: as §1
Mus musculus [9] = test: Toxicity in Plasmodium berghei infected Swiss Webster mouse at 100 mg/kg, ip bid administered for 4 days by Giemsa staining method; type: organism-based; design: dose 100 mg/kg, route intraperitoneal; conditions: in vivo, 96 h; how it was run: as §2

Row | SMILES | IC50 (Plasmodium berghei [1]) [nM] | IC50 (Plasmodium falciparum [4]) [nM] | IC50 (Plasmodium falciparum [5]) [nM] | inhibition [6] [%] | other results
1 | COc1cc(NC(C)CCCN)c2ncccc2c1 (stereo not drawn) [PRIMAQUINE] | 7500 | – | – | – | –
2 | COc1ccc(/C=C/C(=O)NCCCCNc2ccnc3cc(Cl)ccc23)cc1 | 2860 | 20 | 30.6 | 50 | Activity (Plasmodium berghei [2]): inactive; Activity (Plasmodium berghei [3]): inactive; Activity (Huh-7): Non-toxic; Activity (Mus musculus [7]): Non-toxic; Survival (Plasmodium berghei [8]): 2 days
3 | O=C(/C=C/c1ccc(F)cc1)NCCCCNc1ccnc2cc(Cl)ccc12 | 1420 | 19.7 | 39.9 | 50 | –
4 | CC(C)c1ccc(/C=C/C(=O)NCCCCN2CCOCC2)cc1 | > 10000 | > 10000 | – | – | –
5 | O=C(/C=C/c1ccccc1)NCCCCNc1ccnc2cc(Cl)ccc12 | 1060 | 46.6 | 62.9 | – | –
6 | Cc1ccc(/C=C/C(=O)NCCCNc2ccnc3cc(Cl)ccc23)cc1 | – | 47.4 | 55.9 | – | –
7 | O=C(/C=C/c1ccc(F)cc1)NCCCNc1ccnc2cc(Cl)ccc12 | – | 46.7 | 47.7 | – | –
8 | O=C(/C=C/c1ccccc1[N+](=O)[O-])NCCCNc1ccnc2cc(Cl)ccc12 | – | 52.1 | 64.2 | 50 | –
9 | COc1ccc(/C=C/C(=O)NCCCNc2ccnc3cc(Cl)ccc23)cc1 | 4020 | 55.1 | 49.5 | – | –
10 | CN(C)c1ccc(/C=C/C(=O)NCCCCNc2ccnc3cc(Cl)ccc23)cc1 | – | 25.8 | – | 50 | –
11 | C[C@@H]1CC[C@H]2[C@@H](C)C(=O)O[C@@H]3O[C@@]4(C)CC[C@@H]1[C@]32OO4 [ARTEMISININ] | – | 9.5 | 23.5 | < 50 | –
12 | Nc1ccc(/C=C/C(=O)NCCCCNc2ccnc3cc(Cl)ccc23)cc1 | – | 58.8 | 78.1 | – | –
13 | O=C(/C=C/c1ccccc1[N+](=O)[O-])NCCCCNc1ccnc2cc(Cl)ccc12 | 1090 | 38.3 | 56.9 | 50 | –
14 | COc1ccc(/C=C/C(=O)NCCCC(C)Nc2cc(OC)cc3cccnc23)cc1 (stereo not drawn) | 2350 | > 10000 | – | – | –
15 | CC(C)c1ccc(/C=C/C(=O)NCCCCCNc2ccnc3cc(Cl)ccc23)cc1 | – | 31.5 | – | 50 | –
16 | O=C(/C=C/c1cccc([N+](=O)[O-])c1)NCCCCNc1ccnc2cc(Cl)ccc12 | – | 26.2 | 42.1 | – | –
17 | O=C(/C=C/c1cccc([N+](=O)[O-])c1)NCCCNc1ccnc2cc(Cl)ccc12 | – | 50.3 | 52.7 | 50 | –
18 | CC(C)c1ccc(/C=C/C(=O)NCCCNc2ccnc3cc(Cl)ccc23)cc1 | – | 38 | 50.3 | – | –
19 | Nc1ccc(/C=C/C(=O)NCCCNc2ccnc3cc(Cl)ccc23)cc1 | – | 79.8 | 135 | – | –

Row | SMILES | IC50 (Plasmodium berghei [1]) [nM] | IC50 (Plasmodium falciparum [4]) [nM] | IC50 (Plasmodium falciparum [5]) [nM] | inhibition [6] [%] | other results
20 | COc1ccc(/C=C/C(=O)NCCCCCNc2ccnc3cc(Cl)ccc23)cc1 | 2270 | 50.3 | – | – | –
21 | CC(C)c1ccc(/C=C/C(=O)NCCCCNc2ccnc3ccccc23)cc1 | – | 115 | – | – | –
22 | O=C(/C=C/c1ccc([N+](=O)[O-])cc1)NCCCNc1ccnc2cc(Cl)ccc12 | – | 23.7 | 52.5 | 50 | –
23 | O=C(/C=C/c1ccc(Cl)cc1)NCCCCNc1ccnc2cc(Cl)ccc12 | 1440 | 11.6 | 26.2 | 50 | Survival (Plasmodium berghei [2]; route intraperitoneal): 2 days; Survival (Plasmodium berghei [3]; route intraperitoneal): 2 days; Activity (Mus musculus [9]): Toxic
24 | O=C(/C=C/c1ccc(Cl)cc1)NCCCCCNc1ccnc2cc(Cl)ccc12 | 1620 | 25.1 | – | – | –
25 | O=C(/C=C/c1ccc(Cl)cc1)NCCCNc1ccnc2cc(Cl)ccc12 | – | 41.6 | 46.5 | 50 | –
26 | O=C(/C=C/c1cccc(F)c1)NCCCCNc1ccnc2cc(Cl)ccc12 | 1130 | 34.1 | 50.9 | 50 | –
27 | COc1ccc(/C=C/C(=O)OCCCCNc2ccnc3cc(Cl)ccc23)cc1 | 6470 | 122 | – | 50 | –
28 | O=C(/C=C/c1ccc(Br)cc1)NCCCNc1ccnc2cc(Cl)ccc12 | – | 38.2 | 50 | – | –
29 | O=C(/C=C/c1ccccc1)NCCCNc1ccnc2cc(Cl)ccc12 | – | 74.8 | 141 | – | –
30 | CC(C)c1ccc(/C=C/C(=O)NCCCCNc2ccnc3cc(Cl)ccc23)cc1 | 2500 | 11 | 15.6 | 50 | Activity (Plasmodium berghei [2]): inactive; Activity (Plasmodium berghei [3]): inactive; Activity (Mus musculus [9]): Toxic
31 | O=C(/C=C/c1ccc(Br)cc1)NCCCCNc1ccnc2cc(Cl)ccc12 | 2280 | 18.2 | 28.8 | > 75 | –
32 | O=C(/C=C/c1ccc([N+](=O)[O-])cc1)NCCCCNc1ccnc2cc(Cl)ccc12 | – | 23.5 | 48.9 | > 75 | –
33 | COc1ccc(/C=C/C(=O)NCCCCNc2ccncc2)cc1 | > 10000 | > 10000 | – | – | –
34 | CCN(CC)CCCC(C)Nc1ccnc2cc(Cl)ccc12 (stereo not drawn) [CHLOROQUINE] | 15900 | – | – | > 75 | –
35 | Cc1ccc(/C=C/C(=O)NCCCCNc2ccnc3cc(Cl)ccc23)cc1 | 2360 | 16.9 | 24.2 | – | –
36 | COc1ccc(/C=C/C(=O)NCCCCNc2ccnc3cc(Cl)ccc23)cc1OC | 4050 | 111 | – | – | Activity (Huh-7): Non-toxic
37 | O=C(/C=C/c1cccc(F)c1)NCCCNc1ccnc2cc(Cl)ccc12 | – | 73.3 | 138 | – | –
